Most compounds without a hit are left out; they make up all but 2.6% or so of the library.
Xi reactivation: reactivates the inactive X chromosome in mouse fibroblasts; XiGFP mouse fibroblasts, % GFP-positive cells imaging, 3 d; cells co-treated with 5-aza-dC sensitizer; scaled so ellipticine positive control = 100%; activation, % at 7.58 µM; actives 0.055% (n = 360,000); AID 743238;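 active = mean normalized replicate activation at least 10% and every replicate at or above 10%; inconclusive = only one of the two criteria met; inactive = mean below 10% and not all replicates reach 10%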;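 also: 0% = median of on-plate neutral control wells and 100% = ellipticine 6 µM median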
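System: XiGFP fibroblasts, SV40-immortalized. Medium: DMEM plus 5-aza-dC sensitizer. Doses: single point. Timing: 3 d treatment, 15 min room-temperature fixation. Control set: ellipticine 6 µM.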
esBAF inh: blocks esBAF chromatin remodeling in mouse ES cells; Bmi1-luciferase knock-in reporter, 24 h; 100% = twice the neutral-well signal; reporter increase, % at 12.5 µM; actives 2% (n = 350,000); in the data active = activation above about 40%; inconclusive = no clear call, values can overlap the other calls;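 also: 0% = median of the plate's neutral control wells and 100% = double that signal; a rise in the Bmi1 reporter signal indicates esBAF inhibition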
Wnt bcat act: activates Wnt/beta-catenin signaling in a reporter cell assay | activator, plate reader | activation, % at 9.35 µM | actives 1.2% (n = 300,000) | AID 743398; in the data active = activation above about 30%, passing the limit was not always enough; inconclusive = no clear call, values can overlap the other calls;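 also: 0% = neutral control wells and 100% = positive control wells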
MITF act: increases MITF-driven TRPM1 promoter luciferase signal; SK-MEL-5 TRPM1-promoter luciferase, 24 h; % of positive control, neutral wells = 0; AID 588334; actives 0.75% (n = 300,000); activation, % at 12.5 µM;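 active = mean activation of at least 80% with every replicate also reaching 80%; inconclusive = mean reaches 80% but some replicate falls short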;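 also: 0% = neutral control wells and 100% = parthenolide positive control wells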
Vif imaging: HIV Vif inhibition. HEK293T cells, Vif self-association by quenched fluorescence, imaging, 24 h. inhibition, % at 7.49 µM. actives 0.35% (n = 340,000); in the data active = inhibition above about 50%, passing the limit was not always enough; inconclusive = no clear call, values can overlap the other calls; inactive = below about 31%
* = called active by the depositor; ? = inconclusive; . = not tested or not shown.

SMILES	Xi reactivation	esBAF inh	Wnt bcat act	MITF act	Vif imaging
CCOC(=O)c1c(C)[nH]c(C(=O)COC(=O)c2ccncc2)c1C	.	5.1	-0.6	-5.3	1.3
COC1CCN(C(=O)c2cc(COc3cc(C)ccc3C)on2)CC1	0.1	28.7	13.8	.	4.0
O=C(Nc1cccc(Cl)c1)c1ccccc1	0.0	41.8*	20.1	78.3	-4.6
Clc1cc(Cl)c2nc(N3CCCC3)sc2c1	.	.	36.3*	28.7	4.6
COc1ccccc1OCc1ccc(C(=O)Nc2ccccc2)cc1	0.1	78.6*	28.6	69.9	-11.3
Cc1ccnc(N(C(=O)c2cccs2)C(=O)c2cccs2)c1	.	8.4	?	30.1	-0.1
CCCCCCOC(=O)c1ccc(OC(=O)c2cccnc2)cc1	.	51.7*	.	64.3	.
Cc1cc(C(=O)CSc2n[nH]c(N)n2)c(C)n1-c1cc(F)ccc1F	.	50.5*	13.7	36.4	.
Cc1cc(CN(C)C(=O)c2ccc3nc(Cc4ccccc4F)oc3c2)on1	-0.1	.	18.4	98.3*	-4.4
C[C@@H]1CN([C@@H](C)CO)C(=O)c2cc(N(C)C)ccc2O[C@H]1CN(C)C(=O)Nc1ccc2c(c1)OCO2	-0.3	-1.3	.	.	.
COCCN(Cc1nc(-c2ccc(-c3ccccc3)cc2)oc1C)C(C)C	0.5	65.2*	15.6	35.5	2.8
Cc1cccc(C(=O)OCC(=O)c2ccc3c(c2)OCO3)c1O	0.4	5.6	57.3*	118.9*	.
c1ccc2nc(-c3ccc4c(c3)OCO4)ccc2c1	.	7.1	50.2*	.	-13.6
COc1cccc(C=Cc2nccc3ccccc23)c1OC	-0.1	24.8	58.9*	.	-1.0
N#Cc1ccccc1NC(=O)c1ccc2c(Cl)c3c(nc2c1)CCCC3	.	79.9*	.	61.2	5.6
CNc1nc(C)c(C(=O)OCC(=O)OC)s1	.	7.5	1.9	11.3	.
O=C(N/N=C/c1cc(Br)c(Br)o1)c1ccc2c(c1)OCCO2	0.0	58.2*	36.5*	.	-2.5
O=C(N[C@@H](Cc1ccccc1)C(=O)NC1CCCCCC1)c1ccco1	.	45.4*	.	?	1.8
CO[C@@H]1CN(C)C(=O)c2cc(NC(=O)c3cc(C)on3)ccc2OC[C@@H](C)N(CC2CC2)C[C@@H]1C	0.1	-0.3	.	.	.
Cc1nc(N)sc1-c1csc(N(C)c2ccc(O)cc2)n1	.	43.5*	-2.7	37.7	-9.2
COCc1nnc(NC(=O)CCc2ccc(OC)cc2)s1	0.4	-13.9	0.2	.	-1.1
N#CCSc1nnc(-c2sc3ccccc3c2Cl)o1	0.6	.	.	-8.6	4.2
O=C1CCN(Cc2ccccc2)CCN1CCSc1ccccc1	0.1	61.2*	27.0	60.9	-15.2
Cc1ccc(-c2noc(CSc3nc(N)cc(N)n3)n2)cc1	.	.	.	.	-4.4
COc1ccc(-c2cc(C(=O)Nc3ccccc3)on2)cc1	-0.5	.	13.2	100.7*	6.6
SMILES	Xi reactivation	esBAF inh	Wnt bcat act	MITF act	Vif imaging
CC(=O)c1ccc(OCc2ccccc2)c(C)c1O	-0.7	69.1*	30.8*	76.7	-1.5
Cc1ccccc1S(=O)(=O)N1C[C@@H](O)COC[C@@H]2O[C@H](CC(=O)N3CCN(C)CC3)CC[C@H]21	0.4	0.1	.	.	.
Cc1nc(-c2ccccc2)nc(Cl)c1Cl	0.2	-4.5	-2.8	-14.6	-3.5
C/C=C/c1cnc2c(c1)C(=O)N([C@@H](C)CO)C[C@H](C)[C@@H](CN(C)S(=O)(=O)c1ccccc1)O2	-0.7	-3.9	.	.	.
COC(=O)c1ccc(NC(=O)Cc2ccc(F)cc2)cc1	0.0	33.4	1.1	29.8	-2.1
COc1ccc(NC(=O)Nc2cccc(F)c2)c(OC)c1	0.3	6.6	14.9	35.2	10.3
C=CCNc1sc(C(=O)c2ccc(Br)s2)c(N)c1C#N	.	-3.5	1.8	.	110.5*
CCN1[C@H](C(=O)NCc2ccccc2)[C@@H](CO)[C@@H]2Cn3c(ccc(-c4ccccc4)c3=O)[C@@H]21	0.6	-2.4	.	.	.
COc1cc(C(=O)Nc2ccc(NC(C)=O)cc2)ccc1OCc1ccccc1	-0.1	.	-0.8	-2.9	-11.4
C[C@H](CO)N1C[C@H](C)[C@@H](CN(C)C)Oc2c(NC(=O)c3cnccn3)cccc2C1=O	0.0	0.3	.	.	.
